Laboratory results published in article PMC9804109 (Current Research in Pharmacology and Drug Discovery, 2022).

Legend:
LN-229 cells = assay: MitoSOX flow cytometry of mitochondrial ROS, LN-229; format: cell-based, human; conditions: cytochrome c reductase inhibitor as control
Procedure, shortened: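 Cells trypsinised, washed and suspended in HBSS at 1 × 10^6 cells/mL, then exposed to test compound (0.2 or 1 mM) in HBSS for 2 h. Stained with 5 μM MitoSOX for 20 min at 37 °C and read by flow cytometry in the red channel. Antimycin A served as the ROS-promoting control. Mean channel fluorescence ± SEM, n = 3; two-way ANOVA with Bonferroni post-test vs untreated.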

trypsin = conditions: previous HPLC conditions; ref Akhmadishina et al., 2018; cited from earlier work
melanoma cells = conditions: ref Le Gal et al., 2015; cited from earlier work
V79 lung fibroblasts = conditions: ref Grosicka-Maciąg et al., 2011; cited from earlier work

For `CCCCCC[C@H]1C(=O)O[C@H](C)[C@H](NC(=O)c2cccc(NC=O)c2O)C(=O)O[C@@H](C)[C@@H]1OC(=O)CC(C)C` [antimycin A], which “effect on mitochondrial ROS (MitoSOX)” value (LN-229 cells) is on record?
The value was “lack of ROS-promoting effect”.

With YRFK-NH2 as the compound, how does the “half-time of cleavage by trypsin” value (trypsin) read?
The value was 6 h.

For `CC(=O)N[C@@H](CS)C(=O)O` [N-acetylcysteine (NAC), N-acetylcysteine], which “elevation of GSH/GSSG ratio” value (melanoma cells) is on record?
Its value is roughly 3.8 times.

And the “increase of both GSH and GSSG levels” value (V79 lung fibroblasts)?
Its value is “up to 2 times”.

For `Cc1c(C)c2c(c(C)c1O)CCC(C)(C(=O)O)O2` (centres unmarked) [Trolox], which “elevation of GSH/GSSG ratio” value (melanoma cells) is on record?
The value was “ca. 2.5 times”.
